The data set relates to MS2 coat protein. As to the kind of experiment: apparent Kd, MS2 coat protein; higher = weaker binding; RNA-MaP array; FMN 200 µM where present. An outline of the steps: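 Designs on Illumina sequencing-chip clusters, transcribed by stalled E. coli RNA polymerase, were exposed to SNAP-549-labelled MS2 coat protein in doubling steps from 0.7 or 1.5 nM up to 3 µM, without and then with constant ligand. The buffer held 100 mM Tris-HCl pH 7.5, 80 mM KCl, 4 mM MgCl2, BSA, DTT, yeast tRNA and Tween-20. Apparent Kd values are medians of filtered per-cluster binding-curve fits to green signal normalised to red-channel RNA signal and control-cluster median Fmax.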

[1] abbreviates: designed as: ON switch for flavin mononucleotide, no ligand.
Where [2] appears, read: ligand present: flavin mononucleotide, designed as: ON switch for flavin mononucleotide.
[3] abbreviates: designed as: OFF switch for flavin mononucleotide, no ligand.
[4] abbreviates: ligand present: flavin mononucleotide, designed as: OFF switch for flavin mononucleotide.

On to “GGCAGCGGACAAGGAUAUAAGACGCAGACCAAAUUAGAAGGUGUUAUCUGGCAAUGCGAAAGCAGACAUGAGGAUCACCCAUGU”, for which the “apparent Kd” value by setting is: under setting [1], 66.3 nM; under setting [2], 65.1 nM.
The like results for “GGGAGACAUGAGGAUCACCCAUGUGAAAACGUGCGAGGAUAUCUAUGGAAACCAUACUGUAGAGAAGGCGUUUGUC” were, in that order, 88.4 nM and 46.6 nM.
Turning to “GCCUCAUAGUAGAAGGGACUUCGGCUGUUAAGCAUCAUCUCCAUUUCACAUGAGGAUCACCCAUGUCAGGAUAUACUAAGAGGC”, the “apparent Kd” value was 10.3 nM under setting [3] and 24.9 nM under setting [4].
The like results for “CAGAAGUCAGGAUAUCCUGCUCGUCACUUGCGUGAUGAGUAGGAGAAGGGACAUGAGGAUCACCCAUGUAAAGC” were, in that order, 53.8 nM and 65.2 nM.
The like results for “AAUUGACACGUAGGAUAUCGCUCUAUUUUAACACGAGAAGGACGUACAUGAGGAUCACCCAUGUUUAAUGGUGUAGAUAAGUUG” were, in that order, 105 nM and 228 nM.
The like results for “UAAAAGAAAGUAAGGAUAUCUAAAUUGGAAAAGAGAGAGAAGGUACAUGAGGAUCACCCAUGUAGGGUAUCCGG” were, in that order, 52.1 nM and 72.8 nM.
Turning to “UUACAUACAAAGGUACAUGAGGAUCACCCAUGUUUGUUGGGAAGAAGGGUAACAAUACUACACAUACAGGAUAUUUCACAAACA”, the “apparent Kd” value is, setting by setting: under setting [1], 49 nM; under setting [2], 35.4 nM.
Consider “AAGGAUAGAGGAUAUGCAUAGAUACAGAUUCAUGUAGAACUACAUGAGGAUCACCCAUGUAGAAGGCUAUCCUA”, for which the “apparent Kd” value reads like this: under setting [3], 18.6 nM; under setting [4], 50.8 nM.
With “GUGCAAUGAGGAUAUACGUUGGUGAACAUCUGUGUGCUCCUACAUGAGGAUCACCCAUGUAGAAGGCAUGUCAC”, the “apparent Kd” value is, setting by setting: under setting [3], 11.4 nM; under setting [4], 17.1 nM.
As for “GCCAUCGUAUGAGGAUAUGGCACCGAAACGGUGCCAGAAGGCAUGUCGAUAGACAUGAGGAUCACCCAUGUAUUAACGAUGGCA”, the “apparent Kd” value is, setting by setting: under setting [1], 1120 nM; under setting [2], 117 nM.
“AGUUAAUAUCGAGGAUAUCCUCAUAUACAUGAGGAUCACCCAUGUAAACAUGGAGAAGGCGAUAUUAACAGCAUGUUACAUGCA”: the “apparent Kd” value is 377 nM under setting [1] and 21.9 nM under setting [2].
With “GAUCCACAUGAGGAUCACCCAUGUGAGGAUAUGAUACUAUGUACUUCGGUACAUAGUAUCAGAAGGCACAUUGA”, the “apparent Kd” value runs as follows: under setting [3], 114 nM; under setting [4], 65.9 nM.
For the sequence “GGAGCCGGUACUGAGGAUAUUCAUAUUAAAACAUGAGGAUCACCCAUGUAGGCCAGAAGGCCUUGGGAGAAGGCAGAUCGGCUCC”, the “apparent Kd” value under setting [1] was found to be 408 nM and the “apparent Kd” value under setting [2] was 25.9 nM.
For the sequence “GCAGUAAAUAAAUGCACAUGAGGAUCACCCAUGUGGGAGGCACAGGAUAUCGUAUCAUAGUGGUACGAGAAGGGUGAUAAUCUC”, the “apparent Kd” value stood at 425 nM under setting [1] and 84.4 nM under setting [2].
As to “GGUGCGUAUGUGAGGAUAUGCUGGUCCUUGGAUCUGCAGAAGGCACAUGAGGAUCACCCAUGUGGUGUCGUACC”, the “apparent Kd” value runs as follows: under setting [3], 356 nM; under setting [4], 28.5 nM.
For “CAAUUUUGGAGUUCGUAUCGAUACAUGAGGAUCACCCAUGUAAAGGAUAUGAUCUAGUUUUUAGAUCAGAAGGUUACAUAGGCG”, the “apparent Kd” value runs as follows: under setting [3], 54.9 nM; under setting [4], 25.8 nM.
Turning to “CCGGAAACGGGUAGCUGACAUGAGGAUCACCCAUGUGAAUCUGAGGAUAUGGAUCCUAAUUGGAUCCAGAAGGCAGUCAGCUAC”, the “apparent Kd” value by setting is: under setting [1], 615 nM; under setting [2], 61.4 nM.
Regarding “AUACAUGAGGAUCACCCAUGUAAUUAAUUAAUUAAUAAGAUCUAGGAUAUCAGCUCGAAUAGAGCUGAGAAGGAGAUCACAUGU”, the “apparent Kd” value reads like this: under setting [1], 23 nM; under setting [2], 14.4 nM.
“UUGGUAUUCGUAGGAUAUCCGUCGCCACCGUGUGGAGAAGGACGAACAUGAGGAUCACCCAUGUAUCAUGGUGUGGGCGUUGUC”: the “apparent Kd” value is, setting by setting: under setting [3], 92.5 nM; under setting [4], 90.1 nM.
With “AUUUCAGUCAGAGGAUAUUGUUUAUCUCUAUUGCAAGAAGGCUGAUCUUACUACCCACUUAUGAAACAUGAGGAUCACCCAUGU”, the “apparent Kd” value reads like this: under setting [1], 20.8 nM; under setting [2], 16.8 nM.
As to “AUGUCGCUAGGAGGAUAUACAUGAUCUCGCACAUGUACCGCUCACGCCACAUGAGGAUCACCCAUGUAGAAGGCCUAGAGAGGU”, the “apparent Kd” value reads like this: under setting [3], 18.6 nM; under setting [4], 54.8 nM.
As to “AGUAACAGAGGAUAUACUAUUUUAUGUAUUUAUUAUUUUGAACAUGAGGAUCACCCAUGUAGAAGGCUGAAUAA”, the “apparent Kd” value worked out at 27.1 nM under setting [3] and 22 nM under setting [4].
Consider “AAUUAUAUACAGAAGGAGUUAUUUAGAGGAUUACUAGGAUAUGUUCACAUGAGGAUCACCCAUGUCAUAUUGGGAUUUAUUAUU”, for which the “apparent Kd” value by setting is: under setting [3], 18 nM; under setting [4], 24 nM.
The like results for “UGAUAGGACAGAGGAUAUACAGAUAGGAUCUACUAUCAAACAAUCCUGACAUGAGGAUCACCCAUGUAGAAGGCUGUCCUAUCU” were, in that order, 22.5 nM and 86.5 nM.

In general, apparent Kd refers to the concentration giving half-maximal binding under the conditions of the assay.

(Values after the EternaBench riboswitch data.)
